Measurements: paper PMC6030940 (International Journal of Nanomedicine, 2018)
Entries after “also recorded” stand apart in the source; their conditions may differ.

What was measured:
MDCK-MDR1 cell monolayer = test: Bidirectional transport across MDCK-MDR1 cell monolayer; details: BBR in the presence of 10 µM verapamil
P-gp (MDR1) = test: as above; details: dog, MDCK-MDR1, pH 7.4
Pgp [1] = test: as above; details: dog, MDCK-MDR1, pH 7.4
[2] = has been reported; cited from earlier work
[3] = Morphology and size by scanning electron microscopy; type: physicochemical; details: SEM images
How it was run: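 Samples were fixed on SEM stubs with double-sided adhesive tape and coated with Au. They were imaged by scanning electron microscopy at 15 kV acceleration voltage.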

Caco-2 monolayer = details: previous study; cited from earlier work
Pgp mRNA in T84 cells = details: 10 µM, 72 h; cited from earlier work
[4] = system: Pgp mRNA expression in MDCK-MDR1 cells; test: Pgp mRNA expression, real-time quantitative PCR; type: cell-based; details: normalized to GAPDH
How it was run: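 MDCK-MDR1 cells (DMEM, 10% FBS, 37°C, 5% CO2) were exposed to the test surfactant for 3 or 24 h. Total RNA was kit-extracted and reverse-transcribed with gDNA eraser. qPCR ran 95°C 30 s, then 40 cycles of 95°C 5 s and 60°C 30 s, followed by melt-curve analysis. Pgp expression was normalised to GAPDH by the 2−ΔΔCq method.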

Pgp [5] = target: T1, Pgp (Homo sapiens, UniProt P08183); test: Cellular uptake of BBR in MDCK-MDR1 cells; type: cell-based; details: BS20 8.1 µM, BBR 100 µM, 37°C, 90 min
[6] = no reference given; cited from earlier work
human Pgp membrane = human Pgp membrane (Homo sapiens, UniProt P08183); test: Pgp ATPase activity, Pgp-Glo assay system; details: 37°C, 120 min
[7] = system: intracellular ATP in MDCK-MDR1 cells; test: Intracellular ATP level, ATPlite luminescence assay; type: cell-based, canine; details: BS20 5 or 10 µM
How it was run: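 MDCK-MDR1 cells were seeded at 1 × 10^4 cells/well, left to adhere overnight, then exposed to the test surfactant at 5 or 10 μM for 3 or 24 h. Cells were lysed by three freeze-thaw cycles in lysis reagent. Substrate reagent was added and plates rocked 10 min at room temperature. ATPlite luminescence was read on a plate reader.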

Pgp [8] = target: T1, Pgp; test: Cellular uptake of Rhodamine123 by MDCK-MDR1 cells; type: cell-based; details: 37°C, 90 min, Figure 2
[9] = system: Pgp protein expression in MDCK-MDR1 cells; test: Cellular Pgp protein expression, Western blotting; type: cell-based; details: BS20 5 or 10 µM, 3 h and 24 h
[10] = system: Pgp expression in kidney cancer cells; details: 5 ng/mL, 72 h; cited from earlier work

T1 sequence (P08183 whole entry): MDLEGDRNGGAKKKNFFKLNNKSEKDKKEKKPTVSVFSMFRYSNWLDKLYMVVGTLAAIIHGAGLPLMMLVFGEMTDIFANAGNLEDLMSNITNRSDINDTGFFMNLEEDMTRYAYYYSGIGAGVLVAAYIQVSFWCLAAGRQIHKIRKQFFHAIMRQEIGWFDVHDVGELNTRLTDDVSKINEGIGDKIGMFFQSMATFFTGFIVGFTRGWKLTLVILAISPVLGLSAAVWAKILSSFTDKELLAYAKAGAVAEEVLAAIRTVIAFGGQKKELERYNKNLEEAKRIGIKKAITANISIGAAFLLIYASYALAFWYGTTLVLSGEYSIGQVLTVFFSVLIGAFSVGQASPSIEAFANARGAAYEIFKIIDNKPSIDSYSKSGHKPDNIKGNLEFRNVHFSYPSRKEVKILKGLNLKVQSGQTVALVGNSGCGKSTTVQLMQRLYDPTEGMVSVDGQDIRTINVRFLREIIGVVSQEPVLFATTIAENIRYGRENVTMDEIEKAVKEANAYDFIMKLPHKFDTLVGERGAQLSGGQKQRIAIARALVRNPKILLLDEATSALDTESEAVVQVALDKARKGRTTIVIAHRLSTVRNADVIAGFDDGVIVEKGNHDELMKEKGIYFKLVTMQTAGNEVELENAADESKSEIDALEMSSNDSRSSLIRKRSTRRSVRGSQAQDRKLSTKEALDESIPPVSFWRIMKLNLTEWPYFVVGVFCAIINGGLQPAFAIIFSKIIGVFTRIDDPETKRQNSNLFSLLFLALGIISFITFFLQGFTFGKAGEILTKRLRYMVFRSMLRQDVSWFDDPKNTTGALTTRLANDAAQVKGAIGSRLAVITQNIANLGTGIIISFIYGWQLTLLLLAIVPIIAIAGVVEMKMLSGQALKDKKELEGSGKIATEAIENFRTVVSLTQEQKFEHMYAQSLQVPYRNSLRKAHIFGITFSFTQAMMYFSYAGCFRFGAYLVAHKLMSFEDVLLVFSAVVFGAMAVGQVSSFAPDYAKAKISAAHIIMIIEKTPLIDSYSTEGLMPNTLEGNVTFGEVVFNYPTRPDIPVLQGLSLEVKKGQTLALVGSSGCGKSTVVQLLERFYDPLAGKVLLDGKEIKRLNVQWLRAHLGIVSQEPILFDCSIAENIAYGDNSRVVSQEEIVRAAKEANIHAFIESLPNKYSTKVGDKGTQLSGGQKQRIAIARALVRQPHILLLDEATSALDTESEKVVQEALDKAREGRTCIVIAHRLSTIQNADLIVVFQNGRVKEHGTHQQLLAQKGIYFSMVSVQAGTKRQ
Sequence of human Pgp membrane (P08183 whole entry): as above

COc1ccc2cc3[n+](cc2c1OC)CCc1cc2c(cc1-3)OCO2 [BBR, Berberine]
absorptive quotient (AQ) (MDCK-MDR1 cell monolayer): 0.344 | secretory quotient (SQ) (MDCK-MDR1 cell monolayer): 1.16 | efflux ratio at 120 min, 10 µM (P-gp (MDR1)): 7.12 | Papp A→B at 120 min, 10 µM (Pgp [1]): 0.4 ± 0.01 ×10⁻⁶ cm/s | Papp B→A at 120 min, 10 µM (Pgp [1]): 2.85 ± 0.04 ×10⁻⁶ cm/s | oral bioavailability [2]: < 1% | size by SEM [3]: 1–2 µm

polyoxyethylene (23) lauryl ether [Brij-35]
permeation of bis(12)-hupyridone through Caco-2 monolayer (Caco-2 monolayer): significantly increase the permeation

CC(C)CN(C[C@@H](O)[C@H](Cc1ccccc1)NC(=O)O[C@H]1CCOC1)S(=O)(=O)c1ccc(N)cc1 [amprenavir]
increase of mRNA levels of Pgp (Pgp mRNA in T84 cells): 5.1 fold

polyoxyethylene (20) stearyl ether [BS20]
Pgp mRNA expression ([4]; BS20 5 µM, 3 h): 0.9 fold | Pgp mRNA expression ([4]; BS20 5 µM, 24 h): 2.3 fold | Pgp mRNA expression ([4]; BS20 10 µM, 3 h): 1.4 fold | Pgp mRNA expression ([4]; BS20 10 µM, 24 h): 3.8 fold | increase of cellular uptake of BBR vs BBR group (Pgp [5]): 4.1 fold | critical micelle concentration [6]: 0.006 mM | stimulation of Pgp-ATPase activity vs normal control (basal level) (human Pgp membrane; BS20 5 µM): 3.5 fold | stimulation of Pgp-ATPase activity vs normal control (basal level) (human Pgp membrane; BS20 10 µM): 4.5 fold | activity of intracellular ATP ([7]; 3 h): dose-dependently inhibited; also recorded: inhibited the activity of intracellular ATP | activity of intracellular ATP ([7]; 24 h): reversed to normal level | effect on intracellular accumulation of Rho123 (Pgp [8]): presented the most potency on increasing the intracellular accumulation of Rho123 | Pgp protein expression [9]: no significant changes in Pgp protein expression | size by SEM [3]: > 5 µm

D-α-Tocopherol polyethylene glycol 1000 succinate [TPGS]
critical micelle concentration [6]: 0.02 mM | effect on intracellular accumulation of Rho123 (Pgp [8]): most powerful nonionic surfactant with the function of Pgp inhibition

C=C[C@H]1C[N@@]2CC[C@H]1C[C@@H]2[C@@H](O)c1ccnc2ccc(OC)cc12 [quinidine]
increase of mRNA levels of Pgp (Pgp mRNA in T84 cells): 3.8 fold

C/C=C1\NC(=O)[C@H]2CSSCC/C=C/[C@H](CC(=O)N[C@H](C(C)C)C(=O)N2)OC(=O)[C@H](C(C)C)NC1=O [depsipeptide]
increased expression levels of Pgp [10]: 6.3 fold
